Experimental data as given in ChEMBL document CHEMBL4033794, “Discovery of Trifluoromethyl Glycol Carbamates as Potent and Selective Covalent Monoacylglycerol Lipase (MAGL) Inhibitors for Treatment of Neuroinflammation” (J Med Chem, 2018).
Activity calls are given as the source filed them. The rule behind the calls is not given here.

Tests used:
Monoglyceride lipase = target: T1, Monoglyceride lipase (Homo sapiens, UniProt Q99685); assay: Inhibition of recombinant human MAGL using fluorogenic-7HCA as substrate preincubated for 30 mins followed by substrate addition measured after 60 mins by fluorescence based assay
T1 sequence (Q99685 whole entry): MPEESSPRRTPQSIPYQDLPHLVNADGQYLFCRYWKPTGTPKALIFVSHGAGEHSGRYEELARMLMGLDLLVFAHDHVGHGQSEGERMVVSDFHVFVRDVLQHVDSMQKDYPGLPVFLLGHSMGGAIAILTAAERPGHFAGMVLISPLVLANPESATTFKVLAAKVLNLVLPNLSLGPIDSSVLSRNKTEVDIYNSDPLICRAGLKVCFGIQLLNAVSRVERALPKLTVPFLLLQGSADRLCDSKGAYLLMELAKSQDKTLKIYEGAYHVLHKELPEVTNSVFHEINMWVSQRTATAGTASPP

[1] = target: T2, Monoglyceride lipase (Homo sapiens) (UniProt Q99685); assay: Inhibition of recombinant human MAGL assessed as Kintact to Ki ratio using fluorogenic-7HCA as substrate measured after 60 mins by fluorescence based assay
T2 sequence (whole entry): T1 sequence (Q99685 whole entry)
Method in brief: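 Same MAGL fluorogenic setup (88 pM enzyme, 5 μM 7-HCA, HEPES pH 7.4 buffer) but substrate added immediately without preincubation; fluorescence read every minute to obtain progress curves across decreasing inhibitor concentrations; kobs derived per concentration and kinact/KI taken from plot of kobs versus concentration.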

[2] = target: T3, Fatty-acid amide hydrolase 1 (Homo sapiens, UniProt O00519); assay: Inhibition of recombinant human FAAH using fluorogenic arachidonoyl-AMC as substrate preincubated for 30 mins followed by substrate addition measured after 60 mins by fluorescence based assay
T3 sequence (O00519 whole entry): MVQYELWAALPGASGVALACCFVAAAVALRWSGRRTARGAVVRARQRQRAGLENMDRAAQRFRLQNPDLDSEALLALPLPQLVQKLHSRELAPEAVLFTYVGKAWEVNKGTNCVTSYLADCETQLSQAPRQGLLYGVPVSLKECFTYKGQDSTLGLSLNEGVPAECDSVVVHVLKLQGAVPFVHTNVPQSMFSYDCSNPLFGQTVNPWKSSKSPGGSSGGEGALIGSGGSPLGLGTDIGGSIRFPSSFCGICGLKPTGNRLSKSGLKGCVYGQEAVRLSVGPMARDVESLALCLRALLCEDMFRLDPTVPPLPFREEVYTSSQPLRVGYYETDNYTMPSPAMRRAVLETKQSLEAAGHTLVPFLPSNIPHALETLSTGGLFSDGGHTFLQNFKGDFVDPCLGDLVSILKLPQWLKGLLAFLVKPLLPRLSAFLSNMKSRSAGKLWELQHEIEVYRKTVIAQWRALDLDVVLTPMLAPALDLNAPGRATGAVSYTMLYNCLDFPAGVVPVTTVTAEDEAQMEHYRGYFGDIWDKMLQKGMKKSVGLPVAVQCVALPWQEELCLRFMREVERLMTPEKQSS
Method in brief: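 Human recombinant FAAH (0.0125 U final) in 50 mM Tris pH 9.0, 1 mM EDTA, preincubated 30 min at room temperature with compound (30 μM to 0.3 nM final); arachidonoyl-AMC 5 μM added, 60 min reaction, read Ex/Em 355/460. Inhibition vs no-compound and full-inhibition controls; four-parameter fit; geometric mean of ≥3 experiments.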

[3] = Lipophilicity, log D of the compound by HPLC analysis; assay type: physicochemical
Method in brief: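 LogD determined by an HPLC-based (eLogD) method.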

Homo sapiens = species on record: Homo sapiens; assay: Selectivity ratio of IC50 for recombinant human FAAH to IC50 for recombinant human MAGL
[4] = Lipophilicity, log D of the compound at pH 7.4 by shake flask method; assay type: physicochemical; details: buffer
[5] = Intrinsic clearance in human liver microsomes; assay type: ADME, microsome; details: read-out: CLH
Method in brief: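 Substrate depletion in human liver microsomes; intrinsic clearance scaled to mL/min/kg.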

[6] = Kinetic solubility of the compound at pH 7.4; assay type: physicochemical; details: buffer, read-out: Kinetic_solubility
[7] = target: T4, CES1 (liver carboxylesterase 1) (Homo sapiens, UniProt P23141); assay: (§1) Inhibition of human CES1 at 10 uM
T4 sequence (P23141 whole entry): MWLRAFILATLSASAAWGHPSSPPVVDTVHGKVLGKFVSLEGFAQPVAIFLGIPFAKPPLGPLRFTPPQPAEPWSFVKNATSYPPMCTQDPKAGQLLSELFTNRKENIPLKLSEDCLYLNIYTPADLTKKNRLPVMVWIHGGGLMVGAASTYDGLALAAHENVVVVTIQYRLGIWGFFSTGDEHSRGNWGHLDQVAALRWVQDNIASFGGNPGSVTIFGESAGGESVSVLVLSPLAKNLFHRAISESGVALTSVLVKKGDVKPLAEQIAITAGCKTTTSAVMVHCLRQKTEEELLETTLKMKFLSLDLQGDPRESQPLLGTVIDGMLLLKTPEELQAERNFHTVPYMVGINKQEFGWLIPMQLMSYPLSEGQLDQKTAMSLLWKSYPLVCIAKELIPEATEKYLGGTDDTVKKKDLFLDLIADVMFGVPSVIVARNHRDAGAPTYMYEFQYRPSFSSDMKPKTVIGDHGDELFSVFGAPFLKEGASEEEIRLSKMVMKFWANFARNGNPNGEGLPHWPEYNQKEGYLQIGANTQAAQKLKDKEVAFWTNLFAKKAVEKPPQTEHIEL
Method in brief: (§2)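 Panel of 42 human serine hydrolases, each exposed to inhibitor at 10 µM; activity expressed as percent inhibition.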

[8] = target: T5, Monoacylglycerol lipase ABHD6 (Homo sapiens) (UniProt Q9BV23); assay: Inhibition of human ABHD6 at 10 uM; method in brief: as §2
T5 sequence (whole entry): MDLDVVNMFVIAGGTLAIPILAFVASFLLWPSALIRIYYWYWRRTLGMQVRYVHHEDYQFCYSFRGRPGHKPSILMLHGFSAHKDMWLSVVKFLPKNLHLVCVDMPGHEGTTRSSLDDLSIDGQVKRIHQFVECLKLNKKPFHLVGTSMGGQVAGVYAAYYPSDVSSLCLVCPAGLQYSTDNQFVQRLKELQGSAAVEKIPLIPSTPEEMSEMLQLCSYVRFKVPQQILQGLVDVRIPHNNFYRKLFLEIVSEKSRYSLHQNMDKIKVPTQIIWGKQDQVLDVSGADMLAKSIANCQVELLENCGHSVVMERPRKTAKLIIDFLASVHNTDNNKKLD

Liver carboxylesterase 1 = target: T6, Liver carboxylesterase 1 (Homo sapiens, UniProt P23141); assay: as §1; details: 10 µM; method in brief: as §2
T6 sequence (P23141 whole entry): T4 sequence (P23141 whole entry)

Cocaine esterase = target: T7, Cocaine esterase (Homo sapiens, UniProt O00748); assay: Inhibition of human CES2 at 10 uM; method in brief: as §2
T7 sequence (O00748 whole entry): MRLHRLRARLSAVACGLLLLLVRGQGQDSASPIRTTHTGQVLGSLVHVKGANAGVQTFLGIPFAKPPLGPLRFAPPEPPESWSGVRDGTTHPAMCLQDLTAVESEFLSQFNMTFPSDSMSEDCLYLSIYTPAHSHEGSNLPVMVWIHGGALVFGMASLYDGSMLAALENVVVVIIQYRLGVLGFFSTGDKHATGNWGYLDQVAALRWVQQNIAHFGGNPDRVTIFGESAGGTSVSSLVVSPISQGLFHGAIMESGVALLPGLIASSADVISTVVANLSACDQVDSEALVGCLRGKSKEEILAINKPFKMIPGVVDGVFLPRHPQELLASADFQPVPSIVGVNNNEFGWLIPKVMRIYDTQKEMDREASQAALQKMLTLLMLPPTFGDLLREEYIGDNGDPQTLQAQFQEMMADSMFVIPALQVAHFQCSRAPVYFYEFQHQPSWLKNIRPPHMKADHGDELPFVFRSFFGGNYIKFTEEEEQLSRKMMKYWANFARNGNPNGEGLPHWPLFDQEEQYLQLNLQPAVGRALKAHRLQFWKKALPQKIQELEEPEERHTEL

[9] = target: T8, Fatty-acid amide hydrolase 1 (Homo sapiens) (UniProt O00519); assay: Inhibition of human FAAH at 10 uM; method in brief: as §2
T8 sequence (whole entry): T3 sequence (O00519 whole entry)

[10] = target: T9, Fatty-acid amide hydrolase 2 (Homo sapiens) (UniProt Q6GMR7); assay: Inhibition of human FAAH2 at 10 uM; method in brief: as §2
T9 sequence (whole entry): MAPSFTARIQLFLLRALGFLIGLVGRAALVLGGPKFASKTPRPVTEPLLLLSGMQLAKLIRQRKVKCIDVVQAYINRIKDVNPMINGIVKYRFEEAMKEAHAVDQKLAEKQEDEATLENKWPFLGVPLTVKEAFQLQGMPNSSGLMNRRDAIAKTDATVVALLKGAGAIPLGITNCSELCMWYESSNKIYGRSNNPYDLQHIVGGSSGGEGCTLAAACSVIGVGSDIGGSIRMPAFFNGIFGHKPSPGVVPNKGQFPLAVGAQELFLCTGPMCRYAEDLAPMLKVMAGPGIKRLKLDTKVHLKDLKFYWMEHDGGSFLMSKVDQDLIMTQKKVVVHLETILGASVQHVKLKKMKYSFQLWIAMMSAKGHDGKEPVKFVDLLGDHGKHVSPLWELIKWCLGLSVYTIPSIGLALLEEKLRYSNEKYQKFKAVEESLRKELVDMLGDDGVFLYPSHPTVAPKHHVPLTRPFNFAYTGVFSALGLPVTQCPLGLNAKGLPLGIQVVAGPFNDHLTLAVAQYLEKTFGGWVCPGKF

SMILES: O=C(O[C@H](CF)C(F)(F)F)N1C[C@@H]2[C@H](C1)[C@H]2c1ccn(-c2ccc(F)cc2)n1
- IC50 (Monoglyceride lipase): 26 nM
- Ratio [1]: 1580 M⁻¹ s⁻¹
- IC50 [2]: 1900 nM
- logD [3]: 4.3
- Ratio IC50 (Homo sapiens): 73

SMILES: O=C(Oc1ccc([N+](=O)[O-])cc1)N1C[C@@H]2[C@H](C1)[C@H]2c1ccn(-c2ccc(F)cc2)n1
- IC50 (Monoglyceride lipase): 24 nM
- Ratio [1]: 2880 M⁻¹ s⁻¹
- IC50 [2]: 18 nM
- logD [4]: 4.2

SMILES: O=C(O[C@@H](CO)C(F)(F)F)N1C[C@@H]2[C@H](C1)[C@H]2c1ccn(-c2ccc(F)cc2)n1
- IC50 (Monoglyceride lipase): 890 nM
- IC50 [2]: 26000 nM
- logD [3]: 3.9
- CLint scaled [5]: < 8 mL/min/kg

SMILES: O=C(O[C@H](CCO)C(F)(F)F)N1C[C@@H]2[C@H](C1)[C@H]2c1ccn(-c2ccc(F)cc2)n1
- IC50 (Monoglyceride lipase): 582 nM
- Ratio [1]: 4570 M⁻¹ s⁻¹
- IC50 [2]: > 12000 nM
- logD [3]: 4.2
- CLint scaled [5]: < 12 mL/min/kg

SMILES: COC[C@@H](OC(=O)N1C[C@@H]2[C@H](C1)[C@H]2c1ccn(-c2ccc(F)cc2)n1)C(F)(F)F
- IC50 (Monoglyceride lipase): 354 nM
- Ratio [1]: 110 M⁻¹ s⁻¹
- IC50 [2]: 1940 nM
- logD [3]: 4.2

SMILES: O=C(OC(C(F)(F)F)C(F)(F)F)N1C[C@@H]2[C@H](C1)[C@H]2c1ccn(-c2ccc(F)cc2)n1
- IC50 (Monoglyceride lipase): 1 to 1.4 nM
- Ratio [1]: 41700 M⁻¹ s⁻¹
- IC50 [2]: 4300 nM
- logD [3]: 5.6
- Ratio IC50 (Homo sapiens): 3000 to 4300
- solubility kinetic [6]: < 1 µM
- inhibition at 10 µM [7]: 58%
- inhibition [8]: 95%

SMILES: O=C(OC(CO)C(F)(F)F)N1C[C@@H]2[C@H](C1)[C@H]2c1ccn(-c2ccc(F)cc2)n1 (some centres not stated)
- IC50 (Monoglyceride lipase): 6 nM
- IC50 [2]: 14000 nM
- logD [3]: 3.9

SMILES: O=C(OC[C@@H](O)C(F)(F)F)N1C[C@@H]2[C@H](C1)[C@H]2c1ccn(-c2ccc(F)cc2)n1
- IC50 (Monoglyceride lipase): 132 nM
- Ratio [1]: 244 M⁻¹ s⁻¹
- IC50 [2]: > 30000 nM
- logD [3]: 4
- CLint scaled [5]: 9.4 mL/min/kg

SMILES: CC(OC(=O)N1C[C@@H]2[C@H](C1)[C@H]2c1ccn(-c2ccc(F)cc2)n1)C(F)(F)F (some centres not stated)
- IC50 (Monoglyceride lipase): 242 nM
- IC50 [2]: > 23000 nM
- logD [3]: 4.8
- Ratio IC50 (Homo sapiens): > 95

SMILES: O=C(OCC(F)(F)F)N1C[C@@H]2[C@H](C1)[C@H]2c1ccn(-c2ccc(F)cc2)n1
- IC50 (Monoglyceride lipase): 445 nM
- Ratio [1]: 103 M⁻¹ s⁻¹
- IC50 [2]: 970 nM
- logD [3]: 4.2

SMILES: O=C(ON1C(=O)CCC1=O)N1C[C@@H]2[C@H](C1)[C@H]2c1ccn(-c2ccc(F)cc2)n1
- IC50 (Monoglyceride lipase): 46 nM
- Ratio [1]: 156 M⁻¹ s⁻¹
- IC50 [2]: 3600 nM
- logD [4]: 2.6
- inhibition (INH) (Liver carboxylesterase 1): Not Active
- inhibition [8]: inactive
- inhibition (INH) (Cocaine esterase): Not Active
- inhibition [9]: inactive
- inhibition [10]: inactive

SMILES: O=C(Oc1ccc([N+](=O)[O-])cc1)N1CCC(C(O)(c2ccc3c(c2)OCO3)c2ccc3c(c2)OCO3)CC1
- IC50 [2]: > 11000 nM
- logD [3]: 5.1
